INS-1E ATP HTS: INS-1E beta cell protection from cytokine death | INS-1E cytokine-induced death, ATP luminescence, 48 h; normalised: neutral wells 0, positive control 100 | protection from cytokine-induced ATP loss, % at 10 µM | hit rate 0.1% among 20,000;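 active = mean replicate protection from cytokine-induced ATP loss at least 50% and at least 75% of replicates each reaching 50%; inconclusive = meets only one of the two criteria, mean or replicate share; inactive = fails both the mean and replicate share criteria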
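Assay system: INS-1E rat cells / Quantity: 8000 cells per well / Medium: RPMI without phenol red, 5% FBS / Probe or stimulus: three-cytokine cocktail (IFN-γ, TNF-α, IL-1β) / Dosing: one compound concentration, pin transfer / Timing: 48 h co-treatment, 10 min post-lysis read / Technique: CellTiter-Glo luminescence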
A1 apoptosis 2: blocks A1, raising caspase activity | MEF A1-2A-BIM cells, caspase-Glo luminescence, 3 h; percent of clofoctol response, DMSO zero | caspase activation, % (test concentration not listed) | 24,000 tested, under 10 active | AID 2465; in the data active = caspase activation above about 5.9%; inconclusive = no clear call, values can overlap the other calls; inactive = below about 2.2%
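system = A1-2A-BIM-expressing MEF cells | quantity = 2500 MEF cells/well | dosing = 50 nL compound per well, pinned | schedule = overnight cell settling, then 3 h compound exposure, 37 °C | signal = luminescence from DEVD-luciferin Caspase-Glo reagent, 1:1 in 50 mM HEPES, 1 h RT | read-out = Caspase-3/7 activation, seen as rise in luminescence signal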
T cruzi HTS: inhibitors of intracellular Trypanosoma cruzi; intracellular Trypanosoma cruzi in host cells, plate reader; activity score (inhibition), % at 5.01 µM; hit rate 4.9% among 22,000; in the data active = activity score above about 55%; inconclusive = no clear call, values can overlap the other calls;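 also: parasites and compound incubated about four days before reading; 0% = median of neutral control wells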
An asterisk follows results filed as active; u = inconclusive; x = no result given. This excerpt belongs to a sample that is enriched for hits.

SMILES	INS-1E ATP HTS	A1 apoptosis 2	T cruzi HTS
C[C@@H]1CN([C@H](C)CO)C(=O)c2cccc(NC(=O)Nc3ccc(C(F)(F)F)cc3)c2O[C@H]1CN(C)Cc1ccc(Oc2ccccc2)cc1	-4	-1	42
C[C@@H]1CN([C@H](C)CO)C(=O)Cc2cc(NC(=O)Nc3ccc(C(F)(F)F)cc3)ccc2O[C@@H]1CN(C)S(=O)(=O)c1ccc(F)cc1	-9	0	72*
C[C@@H]1CN([C@@H](C)CO)C(=O)c2cc(NS(=O)(=O)c3cccs3)ccc2O[C@H]1CN(C)Cc1ccc(C(=O)Nc2ccccc2N)cc1	-5	2	14
C[C@H]1CN([C@@H](C)CO)C(=O)c2cccc(NC(=O)c3ccncc3)c2O[C@H]1CN(C)C(=O)Nc1ccc(C(F)(F)F)cc1	8	1	86*
O=C(N/N=C/c1ccc(F)c(Oc2ccccc2)c1)c1ccccn1	-1	-4	5
COc1cc(/C=N/NC(=O)c2ccc(C(=O)NO)cc2)c(Br)cc1O	25	-5	3
COC(=O)CCCCCCC(=O)N/N=C/c1nc[nH]c1C	11	1	-9
CC(C)NC(=O)Nc1cccc2c1O[C@@H](CN(C)Cc1ccc(Oc3ccccc3)cc1)[C@H](C)CN([C@H](C)CO)C2=O	-7	0	57*
C[C@@H]1CN([C@H](C)CO)C(=O)Cc2cc(NS(C)(=O)=O)ccc2O[C@@H]1CN(C)Cc1ccc(Cl)c(Cl)c1	-13	x	28
O=C(N/N=C/c1ccc(-c2ccccc2)c(F)c1)c1ccccc1O	-21	-9	3
O=C(N/N=C/Cc1ccccc1)c1ccccn1	5	-2	7
C[C@@H]1CN([C@H](C)CO)C(=O)c2cc(NS(=O)(=O)c3ccccc3)ccc2O[C@H]1CN(C)Cc1ccc(C(=O)Nc2ccccc2N)cc1	-22	x	-26
C[C@@H]1CN([C@H](C)CO)C(=O)c2cccc(NC(=O)c3ccncc3)c2O[C@@H]1CN(C)C(=O)Nc1ccc(F)cc1	11	-2	-30
C[C@@H]1CN([C@H](C)CO)C(=O)c2cc(NC(=O)Nc3cccc4ccccc34)ccc2O[C@@H]1CN(C)Cc1ccc2c(c1)OCO2	-9	1	-5
C[C@H]1CN([C@@H](C)CO)C(=O)Cc2cc(NC(=O)Cc3cn(C)c4ccccc34)ccc2O[C@H]1CN(C)Cc1ccc(Oc2ccccc2)cc1	-43	-1	59*
O=C(CCCCCCC(=O)Nc1ccccc1O)N/N=C/c1ccc(-c2cccc(Cl)c2)o1	x	-1	x
C[C@H](CO)N1C[C@H](C)[C@H](CN(C)Cc2ccc(Cl)c(Cl)c2)Oc2ccc(NC(=O)Cc3cn(C)c4ccccc34)cc2C1=O	-21	1	56*
C[C@H]1CN([C@@H](C)CO)C(=O)Cc2cc(NC(=O)Cc3ccccc3)ccc2O[C@H]1CN(C)Cc1ccc(C(=O)Nc2ccccc2N)cc1	x	1	x
C[C@H]1CN([C@@H](C)CO)C(=O)Cc2cc(NC(=O)Nc3ccc(C(F)(F)F)cc3)ccc2O[C@@H]1CN(C)Cc1ccc(Cl)c(Cl)c1	-12	x	-5
C[C@H](CO)N1C[C@H](C)[C@@H](CN(C)CC2CCCCC2)Oc2c(NC(=O)c3ccncc3)cccc2C1=O	-6	x	57*
C[C@H](CO)N1C[C@H](C)[C@H](CN(C)Cc2cccc(C(F)(F)F)c2)Oc2ncc(-c3cccc(C(F)(F)F)c3)cc2C1=O	x	0	89*
C[C@@H]1CN([C@H](C)CO)C(=O)c2cccc(NC(=O)CCCCCC(=O)Nc3ccccc3N)c2O[C@@H]1CN(C)Cc1ccc(Oc2ccccc2)cc1	17	1	15
C[C@@H]1CCCCO[C@@H](CN(C)CC2CCCCC2)[C@@H](C)CN([C@H](C)CO)C(=O)c2cc(NC(=O)Nc3ccc(C(F)(F)F)cc3)ccc2O1	-12	x	73*
C[C@H]1CN([C@@H](C)CO)C(=O)c2cc(NC(=O)Nc3ccc(C(F)(F)F)cc3)ccc2O[C@@H]1CN(C)Cc1ccc(C(F)(F)F)cc1	x	u	72*
C[C@@H]1CCCCO[C@@H](CN(C)Cc2ccc(C(F)(F)F)cc2)[C@@H](C)CN([C@H](C)CO)C(=O)c2cc(NC(=O)Nc3ccc(F)cc3)ccc2O1	-4	x	79*
SMILES	INS-1E ATP HTS	A1 apoptosis 2	T cruzi HTS
O=C(NO)c1cccc(C(=O)N/N=C/c2c(O)cc(O)cc2O)c1	-5	2	-5
C[C@H](CO)N1C[C@H](C)[C@H](CN(C)C(=O)Nc2cccc3ccccc23)Oc2c(NC(=O)c3ccncc3)cccc2C1=O	1	2	70*
COc1ccc(CN(C)C[C@@H]2Oc3c(NC(=O)Nc4ccc(C(F)(F)F)cc4)cccc3C(=O)N([C@H](C)CO)C[C@@H]2C)cc1	-36	-2	81*
O=C(CCCCC(=O)N/N=C/c1coc2ccccc2c1=O)NO	25	1	-2
CN(C)CCCOc1ccc(/C=N/NC(=O)CCCCCCC(=O)Nc2ccccc2O)cc1	-3	x	87*
COc1ccc(S(=O)(=O)Nc2ccc3c(c2)CC(=O)N([C@H](C)CO)C[C@@H](C)[C@@H](CN(C)Cc2ccc(C(F)(F)F)cc2)O3)cc1	-46	0	65*
O=C(NO)c1cccc(C(=O)N/N=C/c2ccccc2Br)c1	-8	-4	-5
C[C@H]1CCCCO[C@@H](CN(C)CC2CCCCC2)[C@@H](C)CN([C@@H](C)CO)C(=O)c2cc(NC(=O)c3ccncc3)ccc2O1	x	0	x
C[C@H](CO)N1C[C@H](C)[C@H](CN(C)C)Oc2ncc(-c3ccccc3)cc2C1=O	x	-1	63*
C[C@@H]1CN([C@H](C)CO)C(=O)c2cc(NC(=O)Nc3ccc(F)cc3)ccc2O[C@@H]1CN(C)S(=O)(=O)c1cn(C)cn1	6	-1	-19
Cn1cc(/C=N/NC(=O)c2ccccn2)c2ccccc21	-10	-1	6
O=C(N/N=C/C(Br)=C/c1ccccc1)c1ccccn1	17	x	-67
CC1(C)COC(CCC/C=N/NC(=O)c2cccc(C(=O)NO)c2)OC1	0	1	-12
C=CCOc1ccccc1/C=N/NC(=O)CCCCCCC(=O)OC	8	1	-26
O=C(O)CCCCCC(=O)N/N=C/c1cccnc1Br	3	1	-10
COc1ccc(CN(C)C[C@@H]2Oc3ccc(NS(=O)(=O)c4c(C)noc4C)cc3C(=O)N([C@@H](C)CO)C[C@H]2C)cc1	-8	x	11
COc1ccc(/C=N/NC(=O)CCCCCCC(=O)Nc2ccccc2O)c(OC)c1	-2	0	-8
C[C@H](CO)N1C[C@H](C)[C@@H](CN(C)Cc2ccc(-c3ccccc3)cc2)Oc2ccc(NC(=O)NC3CCCCC3)cc2CC1=O	x	-1	x

From PubChem
